Assay results: ChEMBL document CHEMBL1129681, “Synthesis, absolute configuration, and biological profile of the enantiomers of trans-[2-(2,6-dimethoxyphenoxy)ethyl] [(3-p-tolyl-2,3-dihydro-1,4-benzodioxin-2-yl)methyl]amine (mephendioxan), a potent competitive alpha 1A-adrenoreceptor antagonist” (J Med Chem, 1996)

Columns and labels:
[1] = target: T1, Adrenergic receptor alpha-2 (Rattus norvegicus) (UniProt P22086+P19328+P22909); conditions: Vas deferens
[2] = target: T2, Adrenergic receptor alpha-1 (Rattus norvegicus, UniProt P15823+P23944+P43140); assay: Binding affinity towards Alpha-1 adrenergic receptor in rat cerebral cortex using [3H]prazosin as radioligand; type: tissue-based
T2 sequence (P15823 whole entry): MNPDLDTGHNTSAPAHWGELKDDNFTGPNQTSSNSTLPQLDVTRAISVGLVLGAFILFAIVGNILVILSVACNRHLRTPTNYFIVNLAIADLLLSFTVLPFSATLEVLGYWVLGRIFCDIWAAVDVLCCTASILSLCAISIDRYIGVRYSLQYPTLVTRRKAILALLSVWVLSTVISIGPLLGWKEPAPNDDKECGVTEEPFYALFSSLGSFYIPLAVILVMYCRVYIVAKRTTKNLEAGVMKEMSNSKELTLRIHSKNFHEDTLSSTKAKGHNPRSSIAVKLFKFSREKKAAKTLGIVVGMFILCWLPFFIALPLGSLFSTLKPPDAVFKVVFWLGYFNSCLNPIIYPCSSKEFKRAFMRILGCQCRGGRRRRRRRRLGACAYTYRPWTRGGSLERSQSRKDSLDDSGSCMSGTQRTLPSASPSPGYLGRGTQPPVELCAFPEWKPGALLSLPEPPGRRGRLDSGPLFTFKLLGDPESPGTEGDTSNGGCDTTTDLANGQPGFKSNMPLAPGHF
T2 sequence (P23944 whole entry): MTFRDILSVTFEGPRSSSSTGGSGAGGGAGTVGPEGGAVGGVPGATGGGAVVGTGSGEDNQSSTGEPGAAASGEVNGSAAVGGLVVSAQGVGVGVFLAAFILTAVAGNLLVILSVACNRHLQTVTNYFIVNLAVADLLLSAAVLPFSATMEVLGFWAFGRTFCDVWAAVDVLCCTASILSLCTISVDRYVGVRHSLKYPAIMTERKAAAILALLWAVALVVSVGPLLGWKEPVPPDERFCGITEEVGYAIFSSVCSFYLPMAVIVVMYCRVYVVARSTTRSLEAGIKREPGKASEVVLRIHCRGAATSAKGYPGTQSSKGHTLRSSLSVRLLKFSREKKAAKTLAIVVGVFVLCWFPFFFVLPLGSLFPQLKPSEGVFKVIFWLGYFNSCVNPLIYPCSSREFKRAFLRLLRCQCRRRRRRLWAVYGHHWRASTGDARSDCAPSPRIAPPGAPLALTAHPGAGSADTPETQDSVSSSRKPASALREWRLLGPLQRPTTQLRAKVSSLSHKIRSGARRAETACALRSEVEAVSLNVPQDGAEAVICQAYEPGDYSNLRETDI
T2 sequence (P43140 whole entry): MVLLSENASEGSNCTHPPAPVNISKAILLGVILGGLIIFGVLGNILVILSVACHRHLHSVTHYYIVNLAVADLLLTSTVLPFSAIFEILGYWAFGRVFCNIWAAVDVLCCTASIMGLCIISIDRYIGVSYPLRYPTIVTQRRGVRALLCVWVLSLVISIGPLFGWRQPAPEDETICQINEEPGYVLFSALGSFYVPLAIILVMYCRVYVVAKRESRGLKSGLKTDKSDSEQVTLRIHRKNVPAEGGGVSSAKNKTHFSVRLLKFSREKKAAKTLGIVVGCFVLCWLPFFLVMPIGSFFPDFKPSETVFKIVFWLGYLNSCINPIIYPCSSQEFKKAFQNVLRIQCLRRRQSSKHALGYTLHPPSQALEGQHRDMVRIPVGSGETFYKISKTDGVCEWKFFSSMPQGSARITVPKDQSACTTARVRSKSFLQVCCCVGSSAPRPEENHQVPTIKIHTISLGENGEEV
In short: (§1)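 Rat brain membranes (native receptors): cerebral cortex for α1 with [3H]prazosin (79.2 Ci/mmol) and α2 with [3H]rauwolscine (80.5 Ci/mmol); hippocampus for 5-HT1A with [3H]8-OH-DPAT (162.9 Ci/mmol); striatum for D2 with [3H]spiperone (17.7 Ci/mmol). Radioligand competition by test drug; mean ± SE of at least three separate experiments in triplicate.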

[3] = target: T2, Adrenergic receptor alpha-1; assay: pA2 values was evaluated against Alpha-1 adrenergic receptor in the isolated Rat Vas Deferens; type: functional, tissue-based
In short: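 Functional antagonism was measured in isolated tissue. Dose ratios were taken at agonist EC50 values at three antagonist concentrations, each concentration tested five times. pA2 was derived from Schild plots constrained to slope -1 and is reported as mean ± SE of n experiments.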

D(2) dopamine receptor [4] = target: T3, D(2) dopamine receptor (Rattus norvegicus, UniProt P61169); assay: Binding affinity towards Dopamine receptor D2 in rat striatum using [3H]spiperone as radioligand; type: tissue-based
In short: as §1

[5] = target: T4, Adrenergic receptor alpha-2 (Rattus norvegicus, UniProt P22086+P19328+P22909); assay: (§2) Binding affinity towards Alpha-2 adrenergic receptor in rat cerebral cortex using [3H]rauwolscine as radioligand; type: tissue-based
T4 sequence (P22086 whole entry): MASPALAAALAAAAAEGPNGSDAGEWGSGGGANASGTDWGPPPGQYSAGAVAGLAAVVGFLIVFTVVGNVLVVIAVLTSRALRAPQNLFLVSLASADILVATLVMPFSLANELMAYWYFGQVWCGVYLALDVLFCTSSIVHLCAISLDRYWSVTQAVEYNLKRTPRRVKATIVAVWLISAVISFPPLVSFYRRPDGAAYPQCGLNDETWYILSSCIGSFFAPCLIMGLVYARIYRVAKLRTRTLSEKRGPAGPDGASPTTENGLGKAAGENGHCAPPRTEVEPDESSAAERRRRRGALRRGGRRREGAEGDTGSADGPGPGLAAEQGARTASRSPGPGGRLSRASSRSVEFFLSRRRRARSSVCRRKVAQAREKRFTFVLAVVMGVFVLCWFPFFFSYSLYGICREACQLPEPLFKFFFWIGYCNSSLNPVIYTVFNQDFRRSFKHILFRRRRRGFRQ
T4 sequence (P19328 whole entry): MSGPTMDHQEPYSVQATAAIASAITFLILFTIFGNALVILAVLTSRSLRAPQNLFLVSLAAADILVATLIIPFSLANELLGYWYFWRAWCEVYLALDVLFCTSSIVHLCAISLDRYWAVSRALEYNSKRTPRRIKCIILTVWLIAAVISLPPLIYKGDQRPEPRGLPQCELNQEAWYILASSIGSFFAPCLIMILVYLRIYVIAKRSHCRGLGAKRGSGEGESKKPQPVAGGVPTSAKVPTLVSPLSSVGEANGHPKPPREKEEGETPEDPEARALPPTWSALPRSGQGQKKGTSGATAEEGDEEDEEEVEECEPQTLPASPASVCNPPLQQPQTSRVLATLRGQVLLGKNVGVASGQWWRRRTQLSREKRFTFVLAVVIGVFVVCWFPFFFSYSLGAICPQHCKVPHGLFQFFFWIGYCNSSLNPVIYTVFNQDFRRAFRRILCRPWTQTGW
T4 sequence (P22909 whole entry): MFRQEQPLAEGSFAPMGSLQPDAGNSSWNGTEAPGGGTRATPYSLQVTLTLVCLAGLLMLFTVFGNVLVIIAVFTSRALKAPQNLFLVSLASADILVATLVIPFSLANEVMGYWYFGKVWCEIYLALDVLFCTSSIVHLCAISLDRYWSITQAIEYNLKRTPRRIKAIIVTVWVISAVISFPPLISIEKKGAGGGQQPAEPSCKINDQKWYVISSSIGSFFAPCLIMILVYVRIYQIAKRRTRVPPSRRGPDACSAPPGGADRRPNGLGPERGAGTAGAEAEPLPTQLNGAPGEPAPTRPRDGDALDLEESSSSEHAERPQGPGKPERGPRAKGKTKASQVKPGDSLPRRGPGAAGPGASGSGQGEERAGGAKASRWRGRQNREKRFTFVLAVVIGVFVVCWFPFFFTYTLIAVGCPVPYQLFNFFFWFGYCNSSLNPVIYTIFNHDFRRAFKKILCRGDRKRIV
In short: as §1

[6] = target: T5, Alpha-1D adrenergic receptor (Rattus norvegicus, UniProt P23944); assay: Binding affinity towards Alpha-1D adrenergic receptor in rat brain using [3H]prazosin as radioligand; type: tissue-based
T5 sequence (P23944 whole entry): T2 sequence (P23944 whole entry)

[7] = target: T6, 5-hydroxytryptamine receptor 1A (Rattus norvegicus, UniProt P19327); assay: Binding affinity towards 5-hydroxytryptamine 1A receptor in rat hypocampus membrane using [3H]8-OH-DPAT as radioligand; type: cell membranes
T6 sequence (P19327 whole entry): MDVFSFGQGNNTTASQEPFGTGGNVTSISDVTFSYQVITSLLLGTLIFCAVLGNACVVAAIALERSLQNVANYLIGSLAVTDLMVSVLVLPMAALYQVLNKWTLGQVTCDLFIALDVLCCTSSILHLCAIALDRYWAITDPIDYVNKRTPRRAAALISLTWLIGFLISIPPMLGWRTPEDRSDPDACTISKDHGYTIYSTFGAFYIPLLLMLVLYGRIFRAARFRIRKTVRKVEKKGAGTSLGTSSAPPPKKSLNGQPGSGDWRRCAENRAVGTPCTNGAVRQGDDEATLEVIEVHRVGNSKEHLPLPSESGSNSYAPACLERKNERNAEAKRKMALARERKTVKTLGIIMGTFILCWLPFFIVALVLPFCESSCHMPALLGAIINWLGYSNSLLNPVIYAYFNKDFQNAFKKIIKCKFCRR
In short: as §1

[8] = target: T7, Alpha-1A adrenergic receptor (Rattus norvegicus, UniProt P43140); assay: Binding affinity towards Alpha-1A adrenergic receptor in rat hippocampal membranes using [3H]prazosin as radioligand; type: cell membranes, Hippocampus
T7 sequence (P43140 whole entry): T2 sequence (P43140 whole entry)
In short: (§3)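 Native α1A site from rat hippocampus membranes pretreated with CEC, labelled with [3H]prazosin in competition binding. Mean ± SE of at least three separate experiments, each run in triplicate.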

[9] = target: T8, Alpha-1A adrenergic receptor (Bos taurus, UniProt P18130); assay: Binding affinity towards Alpha-1A adrenergic receptor in bovine brain using [3H]prazosin as radioligand
T8 sequence (P18130 whole entry): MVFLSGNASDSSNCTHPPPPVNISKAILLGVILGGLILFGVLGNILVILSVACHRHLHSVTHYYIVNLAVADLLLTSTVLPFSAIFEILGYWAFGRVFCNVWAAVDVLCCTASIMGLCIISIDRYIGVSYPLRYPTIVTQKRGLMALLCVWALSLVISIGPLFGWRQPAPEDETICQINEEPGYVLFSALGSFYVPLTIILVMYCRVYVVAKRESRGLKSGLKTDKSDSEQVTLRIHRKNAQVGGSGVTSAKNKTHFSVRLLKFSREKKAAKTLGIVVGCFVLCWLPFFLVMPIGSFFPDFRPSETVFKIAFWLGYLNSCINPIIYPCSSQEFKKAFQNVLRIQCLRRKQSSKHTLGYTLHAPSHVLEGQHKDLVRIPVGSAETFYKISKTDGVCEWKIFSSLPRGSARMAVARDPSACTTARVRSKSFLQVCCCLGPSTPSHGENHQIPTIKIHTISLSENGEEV
In short: (§4)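 Membranes (35-70 µg protein) from COS-7 cells transiently expressing bovine α1a, hamster α1b or rat α1d adrenoceptor. Incubated with 0.3-0.6 nM [3H]prazosin ± displacer in 50 mM Tris-HCl pH 7.4, 10 µM pargyline, 0.1% ascorbic acid, 30 min at 25 °C. Stopped with ice-cold buffer, then rapid filtration. Mean ± SE of ≥3 experiments in triplicate.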

[10] = target: T1, Adrenergic receptor alpha-2 (Rattus norvegicus); conditions: Vas deferens; remark: listed apart in the source
[11] = target: T9, Alpha-1B adrenergic receptor (Rattus norvegicus, UniProt P15823); assay: Binding affinity towards Alpha-1B adrenergic receptor in rat liver using [3H]prazosin as radioligand
T9 sequence (P15823 whole entry): T2 sequence (P15823 whole entry)

[12] = target: T1, Adrenergic receptor alpha-2 (Rattus norvegicus); assay: as §2; type: tissue-based
In short: as §1

D(2) dopamine receptor [13] = target: T3, D(2) dopamine receptor; assay: In vitro inhibitory activity against [3H]spiperone binding to Dopamine receptor D2
[14] = target: T8, Alpha-1A adrenergic receptor; assay: Binding affinity towards Alpha-1A adrenergic receptor in bovine brain using [3H]-prazosin as radioligand
In short: as §4

[15] = target: T7, Alpha-1A adrenergic receptor; assay: Binding affinity towards Alpha-1A adrenergic receptor in rat hippocampus (+ 10 uM) […] membrane using [3H]prazosin as radioligand; type: tissue-based
In short: as §3

T3 sequence (P61169 whole entry): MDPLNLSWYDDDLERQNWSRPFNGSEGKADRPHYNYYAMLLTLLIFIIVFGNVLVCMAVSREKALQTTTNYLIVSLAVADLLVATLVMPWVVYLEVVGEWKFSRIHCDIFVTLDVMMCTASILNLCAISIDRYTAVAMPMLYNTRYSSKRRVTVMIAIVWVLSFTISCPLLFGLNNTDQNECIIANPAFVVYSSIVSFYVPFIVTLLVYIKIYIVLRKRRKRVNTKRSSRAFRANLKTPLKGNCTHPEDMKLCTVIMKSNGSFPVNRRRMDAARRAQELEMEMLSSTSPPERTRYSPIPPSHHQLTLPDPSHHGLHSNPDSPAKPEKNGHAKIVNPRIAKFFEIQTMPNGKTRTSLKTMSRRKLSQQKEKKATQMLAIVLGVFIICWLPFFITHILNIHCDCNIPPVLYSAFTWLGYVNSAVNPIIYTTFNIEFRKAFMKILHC

-Log KB [1]	Ki [2] [nM]	pA2 [3]	Ki (D(2) dopamine receptor [4]) [nM]	Ki [5] [nM]	Ki [6] [nM]	Ki [7] [nM]	Ki [8] [nM]	Ki [9] [nM]	-Log KB [10]	Ki [11] [nM]	Affinity [12] [µM]	Ki (D(2) dopamine receptor [13]) [nM]	Ki [14] [nM]	Ki [15] [nM]	SMILES
6.29	8.72	9.13	123	14.72	6.26	7.26	1.29	0.62							COc1cccc(OC)c1OCCNCC1COc2ccccc2O1 (stereo not given)
	121.2	7.59	827	2142	191	1260	40.3	8.34	< 5	774					COc1cccc(OC)c1OCCNC[C@H]1Oc2ccccc2O[C@@H]1c1ccc(C)cc1
	9.97	8.92	86.5	4293	6.57	889	1.76	0.35	< 5	62.6					COc1cccc(OC)c1OCCNC[C@@H]1Oc2ccccc2O[C@H]1c1ccc(C)cc1
	17.03	8.67			11.8	606			< 5	103	3.5	82.3	0.91	5.32	COc1cccc(OC)c1OCCNCC1Oc2ccccc2OC1c1ccc(C)cc1 (racemic)
				1611											COC(=O)C1=C(C)NC(C)=C(C(=O)OCCCN2CCC(c3ccccc3)(c3ccccc3)CC2)[C@H]1c1cccc([N+](=O)[O-])c1 [NIGULDIPINE]
